{"data": "Results collected from several papers", "target": "NUAK family SNF1-like kinase 1 (NUAK1, Homo sapiens, UniProt O60285)", "Residues used in one study (O60285 1-661)": "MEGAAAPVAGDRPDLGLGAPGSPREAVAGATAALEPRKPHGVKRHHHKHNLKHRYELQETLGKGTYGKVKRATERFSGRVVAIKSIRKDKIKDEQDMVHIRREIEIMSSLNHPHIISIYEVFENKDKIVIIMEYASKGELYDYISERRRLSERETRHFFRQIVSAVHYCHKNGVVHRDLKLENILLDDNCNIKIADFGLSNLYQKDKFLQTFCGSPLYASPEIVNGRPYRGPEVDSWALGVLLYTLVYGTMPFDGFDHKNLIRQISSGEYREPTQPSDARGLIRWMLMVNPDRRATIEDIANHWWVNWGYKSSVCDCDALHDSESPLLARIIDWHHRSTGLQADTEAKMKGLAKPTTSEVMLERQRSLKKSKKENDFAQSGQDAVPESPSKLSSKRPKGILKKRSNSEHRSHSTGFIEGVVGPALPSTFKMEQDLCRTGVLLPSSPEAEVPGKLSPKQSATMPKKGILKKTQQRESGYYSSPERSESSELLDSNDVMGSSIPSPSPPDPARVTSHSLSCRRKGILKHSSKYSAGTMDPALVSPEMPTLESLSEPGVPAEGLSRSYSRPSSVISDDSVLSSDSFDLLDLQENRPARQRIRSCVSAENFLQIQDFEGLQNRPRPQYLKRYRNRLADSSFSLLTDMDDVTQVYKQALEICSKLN", "note": "Each line is one published result; the experiments were not run side by side."}
{"SMILES": "O=c1[nH]c2ccccc2n1C1CCN(Cc2ccc(-c3[nH]c4cc5ncnc5cc4nc3-c3ccccc3)cc2)CC1", "assay": "cell-free assay", "setting": "0.5 µM", "quantity": "remaining signal", "result": "103%"}
{"SMILES": "Cn1cncc1[C@](O)(COc1ccc(C#N)cc1-c1ccc(OC(F)(F)F)cc1)c1ccc(C#N)cc1", "assay": "cell-free assay, competition with immobilised ligand", "setting": "1 µM", "quantity": "remaining binding", "result": "81%"}
{"SMILES": "COc1ncccc1-c1cnn2ccc(N3CCN(C(=O)OC(C)C)CC3)nc12", "assay": "binding, competition with immobilised ligand", "setting": "1 µM", "quantity": "remaining binding", "result": "65%"}
{"SMILES": "N#CC1(c2ccccn2)CCN(Cc2cc(C(=O)O)c(=O)n3ccccc23)CC1", "assay": "cell-free assay, competition with immobilised ligand", "setting": "1 µM", "quantity": "remaining binding", "result": "98%"}
{"SMILES": "Cn1cc(-c2cc(F)cc(N3CCn4c(cc5c4CCCC5)C3=O)c2CO)cc(Nc2ccc(N3CCN(C4COC4)CC3)cn2)c1=O", "assay": "enzyme activity, inhibitor", "setting": "0.1 µM", "quantity": "inhibition", "result": "17%"}
{"SMILES": "CC(C)(C)c1cc(C=C(C#N)C#N)cc(Br)c1O", "assay": "enzyme activity, inhibitor", "setting": "0.5 µM", "quantity": "remaining activity", "result": "95.4%"}
{"SMILES": "C#Cc1n[nH]c2c(-c3cn([C@@H](C)c4ccccn4)c(=O)[nH]c3=O)cc(F)cc12", "assay": "enzyme activity, inhibitor", "setting": "0.1 µM", "quantity": "inhibition", "result": "3.3%"}
{"SMILES": "Cn1cc(-c2cccc(N3CCc4c(sc5c4CC(C)(C)C5)C3=O)c2CO)cc(Nc2ccncn2)c1=O", "assay": "enzyme activity, inhibitor", "setting": "1 µM", "quantity": "inhibition", "result": "14%"}
{"SMILES": "C#Cc1n[nH]c2c(-c3cn([C@@H](C)c4ccccc4)c(=O)[nH]c3=O)cc(F)cc12", "assay": "enzyme activity, inhibitor", "setting": "0.1 µM", "quantity": "inhibition", "result": "0.4%"}
{"SMILES": "Nc1ncc(-c2nc(N3CCOCC3)nc(N3CCOCC3)n2)c(C(F)F)n1", "assay": "binding, competition with immobilised ligand", "setting": "10 µM", "quantity": "remaining binding", "result": "94%"}
{"SMILES": "Cc1nn(C)cc1-c1nc2c(N3CCN(Cc4ccc(Cl)cc4)CC3)c(Cl)cnc2[nH]1", "assay": "binding, competition with immobilised ligand", "setting": "1 µM", "quantity": "remaining binding", "result": "9.6%"}
